Results published in ChEMBL document CHEMBL4350976, “Sequence modification of heptapeptide selected by phage display as homing device for HT-29 colon cancer cells to improve the anti-tumour activity of drug delivery systems” (Eur J Med Chem, 2019).
Where a SMILES comes first, the peptide text is derived from it. The star is where a group is joined. X1 = COc1cccc2c1C(=O)c1c(O)c3c(c(O)c1C2=O)C[C@@](O)(/C(C)=N/OCC(=O)*)C[C@@H]3O[C@H]1C[C@H](N)[C@H](O)[C@H](C)O1

Columns and labels:
[1] = Drug uptake in lysosome of human HT-29 cells assessed as increase in fluorescence at 50 uM after 30 mins by LysoTracker deep red staining based confocal microscopic analysis; format: ADME, subcellular; details: ht-29, 0.5 h
Summary of the method: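 HT-29 cells were exposed to 50 µM conjugate for 30 min before imaging. Lysosomes were stained with LysoTracker Deep Red and mitochondria with MitoTracker Deep Red. Confocal imaging detected Dau at 550–600 nm.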

MDA-MB-231 = test: Cytostatic activity against human MDA-MB-231 cells preincubated for 24 hrs under serum free condition followed by compound washout and further incubation for 48 hrs in presence of serum by MTT assay; format: functional, cell-based
Summary of the method: (§1)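 Cells were grown at 37 °C in 5% CO2 in medium with 10% heat-inactivated FBS (20% for OVCAR-3) plus penicillin/streptomycin. The medium was RPMI-1640 for most lines, DMEM for U-87 MG and MRC-5, and IMDM for PE/CA-PJ lines. Seeding was 3×10^3–10×10^3 cells per well. Cells had 24 h compound exposure, a wash, and 48 h further culture. Read-out was MTT, normalized to untreated cells and fitted by nonlinear regression for IC50.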

HepG2 = test: Potency index, ratio of compound IC50 to Daunomycin IC50 for human HepG2 cells preincubated for 24 hrs under serum free condition followed by compound washout and further incubation for 48 hrs in presence of serum by MTT assay; format: functional
B16 [2] = test: Cytostatic activity against mouse B16 cells preincubated for 24 hrs under serum free condition followed by compound washout and further incubation for 48 hrs in presence of serum by MTT assay; format: functional, cell-based; summary of the method: as §1
4T1 [3] = test: Potency index, ratio of compound IC50 to Daunomycin IC50 for mouse 4T1 cells preincubated for 24 hrs under serum free condition followed by compound washout and further incubation for 48 hrs in presence of serum by MTT assay; format: functional
[4] = Potency index, ratio of compound IC50 to Daunomycin IC50 for human PE/CA-PJ15 cells preincubated for 24 hrs under serum free condition followed by compound washout and further incubation for 48 hrs in presence of serum by MTT assay; format: functional
OVCAR-3 [5] = test: Potency index, ratio of compound IC50 to Daunomycin IC50 for human OVCAR3 cells preincubated for 24 hrs under serum free condition followed by compound washout and further incubation for 48 hrs in presence of serum by MTT assay; format: functional
PANC-1 = test: Cytostatic activity against human PANC1 cells preincubated for 24 hrs under serum free condition followed by compound washout and further incubation for 48 hrs in presence of serum by MTT assay; format: functional, cell-based; summary of the method: as §1
A549 = test: Cytostatic activity against human A549 cells preincubated for 24 hrs under serum free condition followed by compound washout and further incubation for 48 hrs in presence of serum by MTT assay; format: functional, cell-based; summary of the method: as §1
PC-3 [6] = test: Potency index, ratio of compound IC50 to Daunomycin IC50 for human PC3 cells preincubated for 24 hrs under serum free condition followed by compound washout and further incubation for 48 hrs in presence of serum by MTT assay; format: functional
[7] = Retention time of the compound using 0.1% TFA in water and 0.1% TFA in acetonitrile-water (80:20 v/v) as eluents by RP-HPLC analysis; format: physicochemical
Summary of the method: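 Analytical RP-HPLC. Eluent A was 0.1% TFA in water and eluent B was 0.1% TFA in acetonitrile-water (80:20, v/v). Gradient: 0% B held to 5 min, then to 90% B at 50 min. Flow 1 mL/min, detection at 220 nm. The column was a Phenomenex Aeris Peptide XB-C18 (250×4.6 mm, 3.6 μm) or a Nucleosil C18 (5 μm, 100 Å, 250×4.6 mm), depending on the conjugate series.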

[8] = Cytostatic activity against human M24 cells preincubated for 24 hrs under serum free condition followed by compound washout and further incubation for 48 hrs in presence of serum by MTT assay; format: functional, cell-based; summary of the method: as §1
[9] = Potency index, ratio of compound IC50 to Daunomycin IC50 for human WM983B cells preincubated for 24 hrs under serum free condition followed by compound washout and further incubation for 48 hrs in presence of serum by MTT assay; format: functional
[10] = Cytostatic activity against human WM983B cells preincubated for 24 hrs under serum free condition followed by compound washout and further incubation for 48 hrs in presence of serum by MTT assay; format: functional, cell-based; summary of the method: as §1
HCT-116 = test: Cytostatic activity against human HCT116 cells preincubated for 24 hrs under serum free condition followed by compound washout and further incubation for 48 hrs in presence of serum by MTT assay; format: functional, cell-based; summary of the method: as §1
B16 [11] = test: Potency index, ratio of compound IC50 to Daunomycin IC50 for mouse B16 cells preincubated for 24 hrs under serum free condition followed by compound washout and further incubation for 48 hrs in presence of serum by MTT assay; format: functional
OVCAR-3 [12] = test: Cytostatic activity against human OVCAR3 cells preincubated for 24 hrs under serum free condition followed by compound washout and further incubation for 48 hrs in presence of serum by MTT assay; format: functional, cell-based; summary of the method: as §1
4T1 [13] = test: Cytostatic activity against mouse 4T1 cells preincubated for 24 hrs under serum free condition followed by compound washout and further incubation for 48 hrs in presence of serum by MTT assay; format: functional, cell-based; summary of the method: as §1
NCI-H1650 = test: Potency index, ratio of compound IC50 to Daunomycin IC50 for human NCI-H1650 cells preincubated for 24 hrs under serum free condition followed by compound washout and further incubation for 48 hrs in presence of serum by MTT assay; format: functional
[14] = Cytostatic activity against human PE/CA-PJ15 cells preincubated for 24 hrs under serum free condition followed by compound washout and further incubation for 48 hrs in presence of serum by MTT assay; format: functional, cell-based; summary of the method: as §1
HT-29 [15] = test: Cytotoxicity against human HT-29 cells assessed as reduction in cell viability by measuring decrease in fluorescence intensity at 100 uM incubated for 3 hrs by flow cytometry; format: cell-based; details: ht-29, 3 h
[16] = Cytostatic activity against human PECAPJ41 cells preincubated for 24 hrs under serum free condition followed by compound washout and further incubation for 48 hrs in presence of serum by MTT assay; format: functional, cell-based; summary of the method: as §1
PC-3 [17] = test: Cytostatic activity against human PC3 cells preincubated for 24 hrs under serum free condition followed by compound washout and further incubation for 48 hrs in presence of serum by MTT assay; format: functional, cell-based; summary of the method: as §1
A2058 [18] = test: Cytostatic activity against human A2058 cells preincubated for 24 hrs under serum free condition followed by compound washout and further incubation for 48 hrs in presence of serum by MTT assay; format: functional, cell-based; summary of the method: as §1
MRC5 = test: Cytostatic activity against human MRC5 cells preincubated for 24 hrs under serum free condition followed by compound washout and further incubation for 48 hrs in presence of serum by MTT assay; format: ADME, cell-based; summary of the method: as §1
HT-29 [19] = test: Cytostatic activity against human HT-29 cells preincubated for 24 hrs under serum free condition followed by compound washout and further incubation for 48 hrs in presence of serum by MTT assay; format: functional, cell-based
Summary of the method: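 HT-29 cells were exposed to the compound for 24 h, washed, and kept a further 48 h. Viability was read by MTT. Absorbances were normalized to untreated controls and fitted by nonlinear regression to dose-response curves to give IC50.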

A2058 [20] = test: Potency index, ratio of compound IC50 to Daunomycin IC50 for human A2058 cells preincubated for 24 hrs under serum free condition followed by compound washout and further incubation for 48 hrs in presence of serum by MTT assay; format: functional
DU-145 = test: Potency index, ratio of compound IC50 to Daunomycin IC50 for human DU145 cells preincubated for 24 hrs under serum free condition followed by compound washout and further incubation for 48 hrs in presence of serum by MTT assay; format: functional

## COc1cccc2c1C(=O)c1c(O)c3c(c(O)c1C2=O)C[C@@](O)(/C(C)=N/OCC(=O)N[C@@H](CC(C)C)C(=O)N[C@@H](CCCNC(=N)N)C(=O)N[C@@H](CCCNC(=N)N)C(=O)N[C@@H](Cc1ccc(O)cc1)C(=O)N[C@H](C(=O)N[C@@H](Cc1cnc[nH]1)C(=O)N[C@@H](CC(C)C)C(=O)N[C@@H](Cc1ccccc1)C(=O)N[C@@H](Cc1ccc(O)cc1)C(=O)N[C@@H](C)C(=O)N[C@H](C(N)=O)[C@@H](C)O)C(C)C)C[C@@H]3O[C@H]1C[C@H](N)[C@H](O)[C@H](C)O1 (X1-LRRYVHLFYAT-NH2)
[1]
  Drug uptake: Active
MDA-MB-231
  IC50: 4.6 µM
HepG2
  Ratio IC50: 220.2
B16 [2]
  IC50: 3 µM
4T1 [3]
  Ratio IC50: 284.6
[4]
  Ratio IC50: 277.3
OVCAR-3 [5]
  Ratio IC50: 24
PANC-1
  IC50: 26.9 µM
A549
  IC50: 5.9 µM
PC-3 [6]
  Ratio IC50: 226.7
[7]
  Retention time: 31.2 to 33.2 min
[8]
  IC50: 5.8 µM
[9]
  Ratio IC50: 114.6
[10]
  IC50: 5.1 µM
HCT-116
  IC50: 7.2 µM
B16 [11]
  Ratio IC50: 335.4
OVCAR-3 [12]
  IC50: 11.3 µM
4T1 [13]
  IC50: 11.6 µM
NCI-H1650
  Ratio IC50: 60.1
[14]
  IC50: 7.4 µM
HT-29 [15]
  Activity: Toxic
[16]
  IC50: 4.3 µM
PC-3 [17]
  IC50: 5.9 µM
A2058 [18]
  IC50: 3.5 µM
MRC5
  IC50: 52.1 µM
HT-29 [19]
  IC50: 6.5 to 11.6 µM
A2058 [20]
  Ratio IC50: 104.5
DU-145
  Ratio IC50: 142.3
